Screens: PubChem BioAssay, several laboratories
This excerpt belongs to a sample that is enriched for hits.
HCT116 PTEN-null: growth suppressors of cells with PTEN tumor suppressor deletion | HCT116 PTEN-null viability, CellTiter-Glo, 60 h; active compounds read low | viability, % at 10 µM | 1.2% of 140,000 active;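 active means viability at or below a set limit, 4 SD under the median of all tested compounds, cut at about 3.7% in these data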;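 further: PTEN knockout HCT116 line with beta catenin targeted HCT116 as companion control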
PTK2B oligo ant: blocks oligomerization of human Pyk2 in cells | AID 1347419 | z-score (the deposit names both 25 µM and 10 µM) | Q293 cells, Pyk2 FERM NanoBiT luminescence; active compounds read low | Q14289 | 0.83% of 99,000 active;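 active means Z-score of -3 or lower, scaled per plate to the spread of control and sample wells; inactive means z-score above -3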;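 further: negative z-score means lost luminescence so less FERM oligomerization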
Target sequence (Q14289 whole entry, looked up): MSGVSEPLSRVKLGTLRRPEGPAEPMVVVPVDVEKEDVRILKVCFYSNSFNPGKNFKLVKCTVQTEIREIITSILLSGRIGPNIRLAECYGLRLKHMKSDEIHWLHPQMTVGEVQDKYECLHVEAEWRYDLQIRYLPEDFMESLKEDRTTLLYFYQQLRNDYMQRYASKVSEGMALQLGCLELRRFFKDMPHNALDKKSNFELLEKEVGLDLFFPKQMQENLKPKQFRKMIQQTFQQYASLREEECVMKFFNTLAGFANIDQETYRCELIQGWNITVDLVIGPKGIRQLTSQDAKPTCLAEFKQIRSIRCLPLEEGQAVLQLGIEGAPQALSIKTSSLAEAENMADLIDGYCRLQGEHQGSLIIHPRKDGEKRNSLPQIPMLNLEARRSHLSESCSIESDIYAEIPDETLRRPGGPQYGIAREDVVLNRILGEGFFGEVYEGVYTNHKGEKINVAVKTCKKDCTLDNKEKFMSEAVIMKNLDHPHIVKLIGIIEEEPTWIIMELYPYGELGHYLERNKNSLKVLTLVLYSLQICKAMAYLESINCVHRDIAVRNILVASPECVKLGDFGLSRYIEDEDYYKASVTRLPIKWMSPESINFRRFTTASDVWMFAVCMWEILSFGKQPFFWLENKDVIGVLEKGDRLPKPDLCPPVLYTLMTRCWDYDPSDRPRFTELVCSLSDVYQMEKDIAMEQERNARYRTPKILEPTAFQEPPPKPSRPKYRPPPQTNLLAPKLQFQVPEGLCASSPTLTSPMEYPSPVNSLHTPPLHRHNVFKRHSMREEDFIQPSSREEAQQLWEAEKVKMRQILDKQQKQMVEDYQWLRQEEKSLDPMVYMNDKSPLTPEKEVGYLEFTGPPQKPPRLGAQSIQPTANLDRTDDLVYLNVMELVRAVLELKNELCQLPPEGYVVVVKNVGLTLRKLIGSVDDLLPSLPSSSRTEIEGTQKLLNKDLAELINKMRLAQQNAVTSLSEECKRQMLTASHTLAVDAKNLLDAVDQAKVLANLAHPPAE
HUVEC prolif 384: blocks proliferation of human endothelial cells. HUVEC proliferation, CellTiter-Glo luminescence, 72 h; active compounds read low. viability, % at 10 µM (by protocol). 1.1% of 86,000 active;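 active means viability at or below 30%; inactive means viability above 30%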;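 further: 100% = median luminescence of DMSO-only cell control wells on each plate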
bCat KO growth: beta-catenin-lacking colon tumor cell growth suppression. viability, % at 10 µM. 1.5% of 140,000 active. HCT116 beta-catenin knockout viability, CellTiter-Glo, 60 h; active compounds read low;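 active means viability at or under a set limit, the compound median less 4 SD, cut at about 6% in these data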;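 further: 0% = Hyamine 1622 control at 20 µM and 100% = untreated cell control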
H69AR inhibit: blocks growth of human H69AR lung tumor cells. H69AR lung tumor viability, ATP luminescence, 72 h; active compounds read low. viability, % at 10 µM. AID 598. 6% of 85,000 active;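 active means viability at or below 40%; inactive means viability above 40%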;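 further: multidrug resistant small cell line overexpressing MRP-1 efflux transporter; 100% = mean luminescence of untreated control wells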
Fibroblast inh: blocks proliferation of human lung fibroblasts; LL 47 human lung fibroblast viability, ATP luminescence; active compounds read low; viability, % at 10 µM; 1.1% of 85,000 active; AID 719;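 active means viability at or below 50% in the single dose screen; inactive means viability above 50%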;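 further: compound exposure lasted 72 h before the ATP readout; 100% = median luminescence of untreated cell-only wells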
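Material: Human LL 47 lung fibroblast cells | Input: 1,150 cells/well | Buffer or medium: IMEM plus 15% FBS | Compound dosing: 0.1% DMSO in all compound wells | Times: Overnight cell rest, 72 h compound treatment at 37 °C | Signal: CellTiter-Glo luminescence measuring cellular ATP | Measure: % viability versus median cells-only luminescence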
An asterisk follows results filed as active; · = no result given.

SMILES	HCT116 PTEN-null	PTK2B oligo ant	HUVEC prolif 384	bCat KO growth	H69AR inhibit	Fibroblast inh
CCCc1nc(-c2cc3ccc(C)cc3[nH]c2=O)no1	89	1.1	94	83	101	99
COc1ccc(S(=O)(=O)c2ccc(OC)c(OC)c2)cc1OC	100	-0.2	99	95	103	96
N#Cc1ccc(NC(=O)Nc2ccc(Cl)cc2)cc1	3.4*	-1.5	35	4.0*	7.1*	39*
CC(C)COC(=O)/C(C#N)=C/c1c[nH]c2ccccc12	87	·	·	81	·	·
CCN(C(=O)c1cnc(N2CCN(c3ncccn3)CC2)c2ccccc12)c1cccc(Cl)c1	5	-3.3*	51	4.0*	20*	76
CC(C)N1CCC2(CC1)N=C(c1ccc3c(c1)OCO3)CC(c1cc(Cl)ccc1O)N2 (stereo unspecified)	2.9*	-1.8	30*	2.5*	1.5*	5.9*
CCC1C/C(=C\c2cccnc2)C(=O)/C(=C/c2cccnc2)C1 (stereo unspecified)	1.5*	·	·	2.2*	·	·
Cc1ccc2nc(Cl)c(C3CC(c4cccs4)=NN3S(C)(=O)=O)cc2c1 (stereo unspecified)	87	·	·	92	·	·
O=C(CN(CC1CCCO1)C(=O)CNS(=O)(=O)c1ccc(Cl)cc1)NCC1CCCO1 (stereo unspecified)	96	0.54	93	97	96	100
CC(C)c1nnc(NC(=O)CCC(=O)NCc2cccs2)s1	91	0.22	92	99	91	97
O=C(COc1ccc(Cl)cc1Cl)Nc1ccccn1	58	0.09	45	72	54	48*
C=CCOC(=O)C1=C(C)OC(N)=C(C#N)C1c1c(C)nn(-c2ccccc2)c1Cl (stereo unspecified)	98	-1.9	85	113	29*	91
COC(=O)c1sc(-c2ccccc2)cc1NC(=O)c1ccc(OC)cc1	6	·	·	3.1*	·	·
CCOC(=O)C1=C(O)/C(=C\c2ccc(CNC(=O)C(=O)Nc3ccccc3)o2)N=C1C	103	0.04	98	100	36*	106
CCOC(CNC(=O)c1cccn2c(=O)c3cc(Cl)ccc3nc12)OCC	59	-0.33	74	59	38*	97
Cc1ccc(-c2cc(C(=O)N3CCN(c4ncccn4)CC3)c3ccccc3n2)cc1	39	-1.1	71	48	11*	·
CC1=CC(C)(C)N(S(=O)(=O)c2ccc(F)cc2)c2ccccc21	21	-0.5	62	18	19*	51
COC(=O)[C@H]1C[C@@H]1[C@H](NC(=O)c1ccccc1)c1ccccc1	97	·	·	92	·	·
Cn1nc(C(F)(F)F)c(/C=N/OC(=O)c2ccccc2Cl)c1SCc1ccc(Cl)cc1	68	-0.64	·	64	·	·
COc1ccccc1N1CCN(CC(=O)NCC2CCCO2)CC1 (stereo unspecified)	93	0.3	97	99	97	95
COc1ccc2c(c1OC)C(=O)N1c3ccccc3C(=O)N(c3ccc(F)cc3)C21 (stereo unspecified)	75	0.06	88	61	12*	93
CCCc1cc(C(=O)Cc2ccc(F)cc2)c(O)cc1O	103	-2.3	32	96	15*	100
O=C(Nc1ccccc1N1CCN(c2ccc(F)cc2)CC1)c1ccccc1	79	-0.22	90	82	99	98
CCOc1ccc2cc(C#N)c(SCC(=O)NC(C)CC)nc2c1 (stereo unspecified)	93	·	68	95	29*	102
COc1cc(Br)c(C(C)NC(=O)c2cccc(Br)c2)cc1OC (stereo unspecified)	78	-3.2*	·	80	·	·
SMILES	HCT116 PTEN-null	PTK2B oligo ant	HUVEC prolif 384	bCat KO growth	H69AR inhibit	Fibroblast inh
CCCCCCCOc1ccc(OC(=O)c2ccncc2)cc1	46	-0.45	43	56	73	68
Cc1c(C(=O)Nc2ccc(F)cc2)oc2ccc(S(=O)(=O)N3CC(C)CC(C)C3)cc12 (stereo unspecified)	9	-0.5	51	2.1*	12*	61
Cc1ccc(C(=O)NC(NC(=O)c2ccc(C)cc2)c2cccc([N+](=O)[O-])c2)cc1	86	·	·	92	·	·
COc1cc(C(=O)OCC(=O)NC2CCS(=O)(=O)C2)ccc1OCc1c(C)noc1C (stereo unspecified)	113	0.07	·	93	·	·
c1cncc(-c2nnc(-c3cccnc3)nn2)c1	1.6*	0.33	3.9*	1.7*	3.7*	59
O=C(CNC(=O)c1cccs1)c1ccc(F)cc1	105	0.22	94	98	100	98
Cc1[nH]c2ccccc2c1CCNC(=O)c1ccc2c(c1[N+](=O)[O-])C(=O)c1ccccc1C2=O	11	-0.94	·	2.3*	·	·
O=C1/C(=C\c2cccnc2)CCc2ccccc21	11	0.22	·	21	·	·
CCOC(=O)c1c(-c2cccs2)csc1NC(=O)c1ccco1	93	0.2	115	91	57	96
CC1(c2cc(C(F)(F)F)n3nc(C(=O)O)cc3n2)CC1	97	0.63	93	98	49	97
CC(NC(=O)COC(=O)c1cc(NS(=O)(=O)c2ccc(Cl)c([N+](=O)[O-])c2)ccc1O)C1CC2CCC1C2 (stereo unspecified)	69	·	·	56	·	·
NCCCC[C@@H]1NC(=O)[C@H](CCC(=O)O)NC(=O)c2cc([N+](=O)[O-])cc(I)c2OCC[C@@H](C(N)=O)NC1=O	94	·	·	100	·	·
O=C(C#Cc1ccccc1)c1ccc([N+](=O)[O-])cc1	4	0.56	47	7	1.1*	20*
Cc1ccc(C)c(N2CCN(c3nc4ccccc4c(=O)n3Cc3ccccc3)CC2)c1	47	·	100	48	81	87
COc1ccccc1N1CCN(C(=O)c2ccc(Br)s2)CC1	85	-0.05	3.9*	83	56	96
O=C(Nc1ccc2c(c1)nc1n2CCN(Cc2ccccc2)C1)NC1CCCCC1	105	0.21	80	107	20*	106
CCCC(=O)N1c2ccccc2C(=C2SC(C(=O)OC)=C(C(=O)OC)S2)C(=S)C1(C)C	64	-2.2	69	70	24*	86
N#C/C(=C\c1ccc(Sc2ccccc2)o1)c1nc2ccccc2[nH]1	91	·	·	89	·	·
CCCc1nc(SCC(=O)NCc2ccc3c(c2)OCO3)c2c(=O)n(C)c(=O)n(C)c2n1	·	·	50	·	13*	102
CC(C)(C)c1ccc(Cn2nnc3c(=O)[nH]c(C4CCN(C(=O)Cc5cccs5)CC4)nc32)cc1	17	-2.1	41	16	51	89
C#CC(CC)(CC)NC(=S)Nc1cccc(C(C)=O)c1	71	0.19	·	69	·	·
CCOc1ccc(CN(C(=O)c2oc3cc(C)ccc3c2C)C2CCS(=O)(=O)C2)cc1 (stereo unspecified)	16	-0.68	50	16	11*	86
CC(C)(C)N(NC(=O)Nc1ccc(Cl)c(Cl)c1)C(=O)c1ccccc1	3.4*	-2.1	·	9	·	·
